# Reference: ChEMBL document CHEMBL1125261, “1-Naphthylpiperazine derivatives as potential atypical antipsychotic agents” (J Med Chem, 1991)
# Activity calls are given as the source filed them. The calls are words filed in the database; no cut-off is given here.
# Experiments:
# [1] = target: T1, Serotonin 2 (5-HT2) receptor (Rattus norvegicus, UniProt P30994+P08909+P14842); experiment: Compound was evaluated for its activity by binding to 5-hydroxytryptamine 2 receptor in the rat brain using [3H]ketanserin as radioligand.; format: tissue-based
# How it was run: (§1)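 Frozen male Sprague-Dawley rat brain cut into 20-μm cryostat sections. Incubated in 50 mM Tris pH 7.5 with 1 nM [3H]ketanserin and test drug, room temperature, 30 min; nonspecific binding with 2 μM pipamperone. Washed in ice-cold buffer, exposed to tritium film 6 weeks, read by densitometry.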
# [2] = target: Adrenergic receptor alpha; experiment: In vitro binding activity against Alpha receptor in rat brain using [3H]prazosin; format: tissue-based
# How it was run: (§2)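 Whole rat brain minus cerebellum homogenized and washed twice in 50 mM Tris-HCl pH 7.7, resuspended in Tris pH 8.0. Incubated in triplicate with 0.22 nM (final) [3H]prazosin and drug, 25 °C, 30 min. Blank was 50 μM norepinephrine. Filtered through glass fiber and scintillation counted. IC50 from three log concentrations in triplicate.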
# [3] = target: D(2) dopamine receptor (Rattus norvegicus, UniProt P61169); experiment: Binding affinity to dopamine receptor D2 in the rat brain using [3H]NPA as radioligand; format: tissue-based
# Sequence of D(2) dopamine receptor (P61169 whole entry): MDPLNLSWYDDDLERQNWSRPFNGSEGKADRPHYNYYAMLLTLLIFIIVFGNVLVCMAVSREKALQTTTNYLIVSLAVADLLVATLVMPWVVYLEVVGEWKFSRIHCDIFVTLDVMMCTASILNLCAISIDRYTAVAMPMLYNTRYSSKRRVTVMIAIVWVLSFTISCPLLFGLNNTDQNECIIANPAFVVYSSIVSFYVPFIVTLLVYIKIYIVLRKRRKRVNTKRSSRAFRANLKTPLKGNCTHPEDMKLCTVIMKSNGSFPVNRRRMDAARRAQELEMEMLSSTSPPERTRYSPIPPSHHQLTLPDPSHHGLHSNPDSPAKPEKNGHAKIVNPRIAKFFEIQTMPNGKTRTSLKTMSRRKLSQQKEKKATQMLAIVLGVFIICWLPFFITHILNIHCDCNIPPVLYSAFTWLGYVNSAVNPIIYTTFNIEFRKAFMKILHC
# How it was run: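 Rat brain D2 binding with [3H]NPA as ligand. IC50 taken from dose-response curves over three log concentrations of test compound, each in triplicate.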
# [4] = tested on: Rattus norvegicus; experiment: Antipsychotic activity determined in vivo by inhibition of amphetamine induced locomotor behavior in rats by the sc administration.; format: functional
# How it was run: (§3)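 Male Sprague-Dawley rats (275–325 g, eight per group) habituated overnight in automated activity boxes, then dosed with test compound suspended in 90% saline/5% ethanol/5% Emulphor. d-Amphetamine sulfate 1.36 mg/kg given 1 h later. Floor quadrant crossings counted over 3 h. ANOVA with Dunnett's test; ED50 and 95% confidence limits by probit analysis of means converted to percent inhibition.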
# [5] = tested on: Rattus norvegicus; experiment: Compound was evaluated for the inhibition of apomorphine induced stereotypy behavior in rats after sc administration.; format: functional; design: unit not given here
# How it was run: (§4)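 Male Sprague-Dawley rats (250–300 g, five per group) given test drug (2 mL/kg) or saline. At 1, 3 and 5 h they received apomorphine 0.75 mg/kg sc in water with 0.1% ascorbic acid. Stereotypy was rated every 10 min up to 50 min. ANOVA then Dunnett's t test over half-log dose multiples; MED was the lowest significant dose.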
# [6] = tested on: Rattus norvegicus; experiment: Compound was evaluated for the inhibition of haloperidol induced catalepsy behavior in rats after sc administration.; format: functional; design: unit not given here
# How it was run: (§5)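 Catalepsy was tested on a horizontal rod after 3 h. Test drug or vehicle was then given and catalepsy duration scored every 30 min for 2.5 h. One-way ANOVA with Dunnett's test over half-log dose multiples; MED was the lowest significant dose.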
# [7] = target: T2, 5-hydroxytryptamine receptor 1A (Rattus norvegicus, UniProt P19327); experiment: Binding affinity to 5-hydroxytryptamine 1A receptor in the rat brain using [3H]8-hydroxy-2-(di-n-propylamine)tetralin as radioligand.; format: tissue-based
# T2 sequence (P19327 whole entry): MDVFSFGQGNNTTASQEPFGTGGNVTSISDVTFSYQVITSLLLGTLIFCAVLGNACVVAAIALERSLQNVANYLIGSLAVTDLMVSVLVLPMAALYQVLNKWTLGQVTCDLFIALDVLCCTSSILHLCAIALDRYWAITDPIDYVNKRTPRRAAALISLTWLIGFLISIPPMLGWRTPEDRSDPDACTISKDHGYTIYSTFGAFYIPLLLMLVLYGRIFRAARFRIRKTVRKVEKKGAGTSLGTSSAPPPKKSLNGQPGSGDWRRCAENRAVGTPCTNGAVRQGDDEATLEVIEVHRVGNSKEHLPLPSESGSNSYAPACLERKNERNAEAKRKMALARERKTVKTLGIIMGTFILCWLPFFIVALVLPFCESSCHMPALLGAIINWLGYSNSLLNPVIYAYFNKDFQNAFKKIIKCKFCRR
# How it was run: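 Rat forebrain P2 membranes: lysed in 5 mM Tris acetate pH 7.4, washed, preincubated 30 min at 30 °C. Incubated with [3H]-8-OH-DPAT and test drug, 30 °C, 20 min; filtered, scintillation counted.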
# [8] = target: T1, Serotonin 2 (5-HT2) receptor; experiment: (§6) Compound was evaluated In vitro for its activity by binding to 5-hydroxytryptamine 2 receptor in the rat brain using [3H]ketanserin as radioligand.; format: tissue-based
# [9] = tested on: Rattus norvegicus; experiment: Antipsychotic activity determined in vivo by inhibition of amphetamine induced locomotor behavior in rats by the po administration.; format: functional; how it was run: as §3
# [10] = tested on: Rattus norvegicus; experiment: Compound was evaluated for the inhibition of haloperidol induced catalepsy behavior in rats after po administration.; format: functional; how it was run: as §5
# [11] = tested on: Rattus norvegicus; experiment: Compound was evaluated for the inhibition of apomorphine induced stereotypy behavior in rats after ip administration.; format: functional; how it was run: as §4
# [12] = tested on: Rattus norvegicus; experiment: Compound was evaluated for the inhibition of apomorphine induced stereotypy behavior in rats after po administration.; format: functional; how it was run: as §4
# [13] = tested on: Rattus norvegicus; experiment: Compound was evaluated for the inhibition of haloperidol induced catalepsy behavior in rats after sc administration; Inactive; format: functional, organism-based
# [14] = tested on: Rattus norvegicus; experiment: Compound was evaluated for inhibition of apomorphine induced stereotypy behavior in rats after sc administration.; format: functional; how it was run: as §4
# [15] = target: Adrenergic receptor alpha; experiment: Compound was evaluated In vitro for its activity by binding to Alpha adrenergic receptor in the rat brain using [3H]prazosin as radioligand.; format: tissue-based
# [16] = target: Adrenergic receptor alpha; experiment: Compound was evaluated In vitro for its activity by binding to Alpha receptor in the rat brain using [3H]prazosin as radioligand.; format: tissue-based; how it was run: as §2
# [17] = target: T1, Serotonin 2 (5-HT2) receptor; experiment: as §6; format: tissue-based; how it was run: as §1; remark: listed apart in the source
SMILES,IC50 [2],IC50 [3],ED50 [4],MED [5],IC50 [7],also measured
Oc1nc(-c2ccc(CCN3CCN(c4cccc5ccccc45)CC3)cc2)cs1,65 nM,80 nM,> 10 mg/kg,>17.8,–,IC50 [1]: 249 nM; MED [6]: 10
O=C1Cc2cc(CCN3CCN(c4cccc5ccccc45)CC3)ccc2N1,24 nM,38 nM,1.21 mg/kg,–,4.87 nM,IC50 [8]: 20 nM; ED50 [9]: 13.3 mg/kg; MED [10]: 10; MED [6]: >10
Nc1nc(-c2ccc(CCN3CCN(c4cccc5ccccc45)CC3)cc2)cs1,135 nM,72 nM,–,–,11 nM,IC50 [8]: 385 nM; ED50 [9]: 25.3 mg/kg; MED [11]: 10; MED [12]: 32; MED [10]: 3.2
Cc1nc(-c2ccc(CCN3CCN(c4cccc5ccccc45)CC3)cc2)cs1,166 nM,108 nM,–,>10,–,–
CCN1C(=O)Cc2cc(CCN3CCN(c4cccc5ccccc45)CC3)ccc21,248 nM,81.2 nM,–,–,2.9 nM,–
CN1CCN(C2=Nc3cc(Cl)ccc3Nc3ccccc32)CC1 [CLOZAPINE],–,–,6.9 mg/kg,–,–,MED [13]: inactive
Cc1sc(N)nc1-c1ccc(CCN2CCN(c3cccc4ccccc34)CC2)cc1,234 nM,159 nM,> 10 mg/kg,–,–,MED [14]: >3.2; MED [6]: >3.2
c1ccc2c(N3CCNCC3)cccc2c1,–,–,–,–,–,IC50 [1]: 62 nM
O=C(CCCN1CCC(O)(c2ccc(Cl)cc2)CC1)c1ccc(F)cc1 [HALOPERIDOL],–,–,–,0.032,–,MED [13]: inactive
Oc1nc2ccc(CCN3CCN(c4cccc5ccccc45)CC3)cc2s1,–,–,–,>10,2.2 nM,IC50 [8]: 50 nM; IC50 [15]: 24 nM
CNc1nc(-c2ccc(CCN3CCN(c4cccc5ccccc45)CC3)cc2)cs1,–,155 nM,–,>10,–,IC50 [16]: 252 nM
c1ccc2c(N3CCN(CCc4ccc(-c5csnn5)cc4)CC3)cccc2c1,105 nM,83 nM,–,>10,–,IC50 [1]: 237 nM
Oc1nc2ccc(CCN3CCN(c4cccc5ccccc45)CC3)cc2o1,45 nM,44 nM,1.6 mg/kg,10,6.2 nM,IC50 [17]: 10 nM; ED50 [9]: 40.5 mg/kg; MED [6]: >10
CC1(C)C(=O)Nc2ccc(CCN3CCN(c4cccc5ccccc45)CC3)cc21,40 nM,86 nM,–,–,6.9 nM,IC50 [17]: 11.8 nM
